In the library only some 3% were active in any assay of this set; here they are far more common.
Apaf1 inhib: inhibitors of human Apaf-1 apoptosome, primary screen, biochemical, DEVD-Rh110 fluorescence, uHTS. 330,000 tested, 0.71% active. Apoptotic protease-activating factor 1 (Homo sapiens), O14727. inhibition, % at 20 µM. reconstituted apoptosome caspase-3 activity. AID 489030, 2010; active means inhibition of at least 40% at 20 µM
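Assay system: Apoptosome proteins | Medium: pH 7.5 Hepes buffer with CHAPS, BSA, DTT | Also added: Cytochrome c and DEVD-Rh110 substrate | Times: 30 min plus 50 min, RT | Detection: Rhodamine 110 fluorescence at Ex 480/Em 540 nm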
SENP6 inh: SENP6 protease inhibitors, primary screen, biochemical, luminescence, uHTS; Sentrin-specific protease 6 (Homo sapiens), Q9GZR1; Recombinant SENP6 catalytic domain, aminoluciferin luminescence; inhibition, % at 10 µM; 330,000 tested, 1.8% active; AID 2599, 2010;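 active means inhibition above about 50% at the single tested dose, limit read from the data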
SENP8 block-1: human SENP8 protease inhibitors, primary screen, biochemical, fluorescence, Nedd8 protein substrate, uHTS; Sentrin-specific protease 8 (Homo sapiens), Q96LD8; 360,000 tested, 0.64% active; AID 602440, 2012; inhibition, % at 20 µM; recombinant SENP8; in the data active means inhibition mostly above about 40%, no sharp cut-off; inactive means mostly below about 27%
Target sequence (Q96LD8 whole entry, looked up): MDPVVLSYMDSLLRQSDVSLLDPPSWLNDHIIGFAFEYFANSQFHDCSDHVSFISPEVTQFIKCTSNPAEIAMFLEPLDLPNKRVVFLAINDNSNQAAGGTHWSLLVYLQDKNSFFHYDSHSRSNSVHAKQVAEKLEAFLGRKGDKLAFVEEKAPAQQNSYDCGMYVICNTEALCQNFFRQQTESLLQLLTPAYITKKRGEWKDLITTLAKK
SENP7 inh: SENP7 protease inhibitors, primary screen, biochemical, luminescence, uHTS; 330,000 tested, 1.5% active; Sentrin-specific protease 7 (Homo sapiens), Q9BQF6; inhibition, % at 5 µM; recombinant SENP7, Z-RLRGG-aminoluciferin luminescence, 40 min;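 active means inhibition above about 50% at the single test dose, limit read from the data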
SENP8 block-2: SENP8 protease inhibitors, primary screen, biochemical, luminescence; Sentrin-specific protease 8 (Homo sapiens), Q96LD8; purified SENP8, Z-RLRGG-aminoluciferin cleavage; inhibition, % at 10 µM; 330,000 tested, 1.2% active; AID 2540, 2010; in the data active means inhibition above about 50%
UBC13 polyUb: UBC13 polyubiquitin chain formation inhibitors, primary screen, biochemical, TR-FRET, uHTS; AID 485273, 2010; 330,000 tested, 0.47% active; inhibition, % at 20 µM; in the data active means inhibition above about 45%, passing the limit was not always enough
Target sequence (P61088 whole entry, looked up): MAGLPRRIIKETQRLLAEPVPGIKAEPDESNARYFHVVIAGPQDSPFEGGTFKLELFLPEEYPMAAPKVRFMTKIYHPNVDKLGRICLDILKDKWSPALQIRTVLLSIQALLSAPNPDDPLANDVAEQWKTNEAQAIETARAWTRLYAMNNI
SENP8 conf: SENP8 protease inhibitors, retest, confirmation, biochemical, luminescence, single concentration; shares compounds with SENP7 inh; Recombinant SENP8, Z-RLRGG-aminoluciferin luminescence, 60 min; inhibition, % at 12.5 µM; 6,200 tested, 40% active; AID 488912, 2010;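 active means mean inhibition across replicates above about 50%, limit read from the data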
SENP6 conf: SENP6 protease inhibitors, confirmation, biochemical, luminescence, single concentration; 6,200 tested, 58% active; shares compounds with SENP7 inh; inhibition, % at 12.5 µM; recombinant SENP6, Z-RLRGG-aminoluciferin luminescence
SENP7 confirm: SENP7 protease inhibitors, retest, confirmation, biochemical, luminescence, single concentration; inhibition, % at 12.5 µM; recombinant SENP7, Z-RLRGG-aminoluciferin luminescence, 40 min; shares compounds with SENP7 inh; AID 488917, 2010; 6,200 tested, 69% active
Casp3 SENP sel: caspase-3 protease inhibitors, confirmation, selectivity assay for SENP inhibitor project, biochemical, single concentration | shares compounds with SENP7 inh | purified caspase-3, Z-DEVD-aminoluciferin luminescence, 60 min | 6,200 tested, 60% active | inhibition, % at 12.5 µM;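 active means mean inhibition above about 50%, limit read from the data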
Target sequence (P42574 28-227 limits assumed): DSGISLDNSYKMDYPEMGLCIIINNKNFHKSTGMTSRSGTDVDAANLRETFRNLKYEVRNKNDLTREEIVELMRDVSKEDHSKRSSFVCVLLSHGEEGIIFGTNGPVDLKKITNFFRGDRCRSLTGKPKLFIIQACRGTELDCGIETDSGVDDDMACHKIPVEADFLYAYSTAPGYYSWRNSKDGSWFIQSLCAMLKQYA
SENP luc ctr: luminescence interference (SENP counter-screen); Pre-incubated SENP8/Z-RLRGG-aminoluciferin, luciferase luminescence interference; 6,200 tested, 39% active; inhibition, % at 12.5 µM; shares compounds with SENP7 inh;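 active means mean inhibition above about 50% when retested at one dose, limit read from the data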
Hits are given with their value; 0 = inactive; ? = inconclusive; - = not tested or not shown.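 How the source made its calls, unless noted: active means mean inhibition above about 50% in the one-dose retest (limit read from the data); inactive means the rest.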

SMILES	Apaf1 inhib	SENP6 inh	SENP8 block-1	SENP7 inh	SENP8 block-2	UBC13 polyUb	SENP8 conf	SENP6 conf	SENP7 confirm	Casp3 SENP sel	SENP luc ctr
C[C@@H]1O[C@@H](Oc2c(-c3ccc(O)c(O)c3)oc3cc(O)cc(O)c3c2=O)[C@H](O)[C@H](O)[C@H]1O	0	0	0	0	0	0	-	-	-	-	-
COc1ccc(/C=N/Nc2nccnc2Cl)cc1	0	95.2	0	96.7	94.7	0	97.8	98.7	103.0	98.9	96.9
COc1ccc(C(=O)N2CCCCC2c2cc(C(=O)NCc3ccc(F)cc3)no2)cc1 (centres undefined)	-	-	0	-	-	-	-	-	-	-	-
O=C(c1ccc(-c2ccccc2Cl)o1)N1CCC1	0	0	0	0	0	0	-	-	-	-	-
Cc1ccc(C(=O)N2c3ccccc3CC2C)o1 (centres undefined)	0	85.1	0	93.7	89.8	0	93.6	95.9	101.0	96.6	83.1
c1cncc(-c2nc(-c3ccc4c(c3)OCO4)cs2)c1	0	73.1	0	68.8	0	0	0	69.3	87.3	61.4	0
Cn1c(COc2ccc(C(=O)O)cc2)nc2ccccc21	0	0	0	0	0	0	-	-	-	-	-
O=S(=O)(CCc1nc2ccccc2[nH]1)c1ccc(Cl)cc1	0	0	0	0	0	?	-	-	-	-	-
Nc1ccccc1-c1ccccc1N	0	0	0	0	0	0	-	-	-	-	-
O=C(Oc1ccc(-c2cnc3ccccc3n2)cc1)c1cc([N+](=O)[O-])ccc1Cl	0	0	0	78	0	0	0	0	0	0	0
Cc1ccoc1C(=O)Nc1ccc2ccccc2c1	0	97	0	99	96	0	96	98	102	96	92
C[C@@H]1CCCCO[C@H](CN(C)C(=O)Cc2ccccc2)[C@@H](C)CN([C@H](C)CO)C(=O)c2cc(N(C)C)ccc2O1	-	-	0	-	-	-	-	-	-	-	-
Cc1noc(C)c1C(=O)OCC(=O)c1cc(C)n(Cc2ccccc2Cl)c1C	0	68	0	0	0	0	0	0	0	0	0
Cc1ccc(Oc2nnc(-c3ccc(C)cc3)c3ccccc23)cc1	0	0	0	0	0	0	-	-	-	-	-
O=C(NCc1ccco1)c1c(F)c(F)c(F)c(C(=O)NCc2ccco2)c1F	0	0	0	0	0	0	-	-	-	-	-
Cc1ccc2ccc(C3C(=O)c4ccccc4C3=O)nc2c1	0	53.3	0	0	52.3	0	0	0	0	58.1	0
Nc1nc(N)c2cc(CNc3ccc(Cl)c(Cl)c3)ccc2n1	-	-	0	-	-	-	-	-	-	-	-
CC(=O)Nc1cc(-c2ccccc2CN(C)C)cn2c(-c3ccc(C(C)=O)cc3)cnc12	-	-	0	-	-	-	-	-	-	-	-
C=CCNC(=O)c1ccc2c3n(nc2c1)-c1ccccc1CO3	0	80	0	75	77	0	76	75	94	90	82
O=Cc1c(-c2ccccc2)cc2oc3ccccc3cc1-2	0	67	0	65	78	0	0	0	0	0	0
Cc1c(C(=O)NCc2cccc(C(F)(F)F)c2)sc(=O)n1Cc1ccc(C(=O)N(C)C)cc1	-	-	0	-	-	-	-	-	-	-	-
CSc1cccc(NC(=O)Cn2cccc2)c1	0	0	0	0	0	0	-	-	-	-	-
COc1ccc(S(=O)(=O)N2CCCC2)cc1NC(=O)c1ccccc1F	0	0	0	0	0	0	-	-	-	-	-
Nc1ccc(-c2cc3ccccc3c(=O)o2)cc1	0	53	0	0	0	0	0	0	77	55	0
COc1ccc(C(=O)Oc2ccc(/C=N/O)cc2)cc1	0	78.7	0	61.0	52.9	0	66.9	66.8	90.1	73.2	0
SMILES	Apaf1 inhib	SENP6 inh	SENP8 block-1	SENP7 inh	SENP8 block-2	UBC13 polyUb	SENP8 conf	SENP6 conf	SENP7 confirm	Casp3 SENP sel	SENP luc ctr
Cc1ccc(NC(=O)CCc2c(C)nn(-c3ccc(N4CCCCC4)nn3)c2C)cc1F	0	56	0	0	0	0	61	53	77	0	0
CCOC(=O)c1c(CSC(=N)N)n(-c2ccc(Br)cc2)c2cc(Br)c(OC(C)=O)cc12	-	-	0	-	-	-	-	-	-	-	-
COc1ccc(C(=O)N=c2sc3ccccc3n2C)cc1OC	0	0	0	0	0	0	-	-	-	-	-
O=C(Cn1ccc(=O)[nH]c1=O)c1ccc([N+](=O)[O-])o1	-	-	0	-	-	-	-	-	-	-	-
COc1ccccc1-c1nnc(Nc2nc3c(OC)cccc3s2)o1	0	0	0	76.0	0	0	0	0	0	0	0
O=S(=O)(NCC(c1cccnc1)N1CCN(c2ccccc2)CC1)c1cccs1 (centres undefined)	0	0	0	0	0	0	-	-	-	-	-
O=C(Nc1nc2c(F)c(F)c(F)cc2s1)c1ccco1	0	68.2	0	0	52.9	0	0	0	77.6	51.9	0
COC(=O)c1ccc(CSc2nc3ccccc3o2)cc1	0	85	0	91	87	0	0	91	100	80	65
Nc1ccc(C(=O)Nc2nc3ccccc3s2)cc1	0	90.8	0	93.8	90.9	0	95.0	95.0	100.9	86.2	90.6
CC1(C)CCC(=O)N2CC[C@H]3C[C@H](OC(=O)Nc4ccccc4)C[C@@H]1[C@H]32	0	68.6	0	72.9	55.6	0	0	52.4	86.9	76.8	69.3
Cn1cccc1/C=C1\CCc2ccccc2C1=O	0	100	0	0	95	0	98	98	102	97	96
COC(=O)c1ccc(NC(=O)c2ccccc2C(=O)Nc2ccc(C(=O)OC)cc2)cc1	0	0	0	0	0	0	-	-	-	-	-
Cc1cccc(/C=N/NC(=O)c2ccc3c(c2)OCCO3)c1O	0	94	0	97	94	0	96	98	103	94	66
CC12CCC(CC1O)C2C(=O)O (centres undefined)	-	-	0	-	-	-	-	-	-	-	-
C/C(=N/OC(=O)c1ccccc1Br)c1ccc(C)cc1	0	60.8	0	0	0	0	0	0	72.1	0	0
COc1cc(OC)c(C2Nc3cccc4cccc(c34)N2)c(OC)c1	0	58.4	0	0	0	0	0	0	0	0	0
COC(=O)[C@]12CCCCC=C1N(CCc1ccc(OC)c(OC)c1)C(=O)[C@H](CC(=O)NCc1cccc(C(F)(F)F)c1)C2	-	-	0	-	-	-	-	-	-	-	-
